# Assay outcomes: PubChem, several laboratories
# The entries come from a sample that favours hits as a whole.
# ABCB1 block = human ABCB1 inhibition, ABCG2 as counter-screen; CCRF-Adr cells, JC-1 efflux, flow cytometry; inhibition, % at 6.6 µM; actives 0.067% (n = 190,000); in the data active = inhibition above about 40%;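 note: 0% = vehicle and 100% = reference inhibitor; higher value means more JC-1 retained so stronger ABCB1 efflux block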
# Target sequence (P08183 whole entry, looked up): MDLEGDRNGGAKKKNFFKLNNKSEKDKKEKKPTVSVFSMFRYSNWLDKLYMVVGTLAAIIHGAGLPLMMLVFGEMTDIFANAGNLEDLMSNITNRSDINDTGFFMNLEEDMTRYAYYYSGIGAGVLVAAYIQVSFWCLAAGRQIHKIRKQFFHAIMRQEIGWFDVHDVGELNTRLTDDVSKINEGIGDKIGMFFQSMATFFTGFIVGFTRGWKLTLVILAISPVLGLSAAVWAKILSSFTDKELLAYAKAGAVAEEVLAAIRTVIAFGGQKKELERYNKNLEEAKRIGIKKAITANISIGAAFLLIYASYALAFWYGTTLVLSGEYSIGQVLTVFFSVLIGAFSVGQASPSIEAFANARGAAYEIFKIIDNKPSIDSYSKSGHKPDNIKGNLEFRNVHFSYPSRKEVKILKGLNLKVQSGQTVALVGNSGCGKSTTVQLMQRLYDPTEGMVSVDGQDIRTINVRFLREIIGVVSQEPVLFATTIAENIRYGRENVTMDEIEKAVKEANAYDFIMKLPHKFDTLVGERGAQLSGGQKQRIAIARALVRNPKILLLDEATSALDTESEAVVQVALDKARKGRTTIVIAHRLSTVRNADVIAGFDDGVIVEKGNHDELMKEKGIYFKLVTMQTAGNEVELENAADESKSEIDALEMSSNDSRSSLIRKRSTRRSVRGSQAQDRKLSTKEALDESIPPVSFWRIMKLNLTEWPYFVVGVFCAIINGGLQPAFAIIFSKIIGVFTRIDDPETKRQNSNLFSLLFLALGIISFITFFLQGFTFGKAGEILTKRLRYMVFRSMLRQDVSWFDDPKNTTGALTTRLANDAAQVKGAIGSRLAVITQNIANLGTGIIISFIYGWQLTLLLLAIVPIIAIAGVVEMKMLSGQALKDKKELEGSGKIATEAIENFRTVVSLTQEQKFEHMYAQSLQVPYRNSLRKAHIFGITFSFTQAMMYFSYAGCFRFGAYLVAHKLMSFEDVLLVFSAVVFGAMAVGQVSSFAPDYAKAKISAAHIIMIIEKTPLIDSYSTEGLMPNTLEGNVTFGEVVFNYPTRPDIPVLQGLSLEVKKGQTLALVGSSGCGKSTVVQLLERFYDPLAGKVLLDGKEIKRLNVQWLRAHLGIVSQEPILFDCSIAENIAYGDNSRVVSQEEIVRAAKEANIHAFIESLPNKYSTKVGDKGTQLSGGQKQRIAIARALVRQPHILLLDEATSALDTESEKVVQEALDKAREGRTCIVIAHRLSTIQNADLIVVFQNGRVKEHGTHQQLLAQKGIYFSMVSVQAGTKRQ
# FLuc act counter = firefly luciferase counter-screen for stimulation assays. P08659. ATPlite luciferase biochemical, luminescence, 10 min; 0 = ATP-free wells, 1 = DMSO control. activation factor at 10 µM. 200,000 tested, under 10 active. AID 1027;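 active = luciferase activation factor, scaled between plate controls, of at least 2 with compound at 10 µM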
#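 test system = cell-free luciferase reagent | medium = PBS as buffer for the ATP substrate | dosing = test compounds dosed from 2 mM stocks in 100% DMSO | incubation = 10 min at ambient temperature | detection = luminescence measurement of luciferase light output | benchmarks = low control with PBS replacing ATP, high control enzyme plus ATP without compound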
# Diaph act CS = counter-screen for diaphorase-based assays: diaphorase activators and chemical reducers. Diaphorase/resazurin coupled assay, resorufin fluorescence, 16 min; stronger effect = higher value; 1 = vehicle wells, 0 = NADH-free wells. activation factor at 20 µM. actives 0.005% (n = 190,000);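 active = diaphorase activity raised at least twofold by the compound at 20 µM; inactive = activation factor below 2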
#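 Material: Purified diaphorase enzyme from Clostridium kluyveri | Buffer or medium: 50 mM HEPES pH 7.4 with 4.542 mM MgCl2, 0.005% Tween 20 | Times: 16 min enzyme reaction, ambient temperature | Signal: Red resorufin fluorescence at 544/590 nm excitation/emission | Measure: Increased resorufin signal from activators or reducing compounds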
# ABCB6 inh MLPCN = blocks the human ABCB6 transporter; Q9NP58; K562-ABCB6 porphyrin accumulation, flow cytometry, 1 h; stronger effect = lower value; fluorescence ratio to DMSO, % at 10 µM; actives 0.19% (n = 360,000);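 active = fluorescence ratio to DMSO below 75%, the collection mean minus 3 SD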;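 note: signal is porphyrin accumulated inside mitochondria; 100% equals median channel fluorescence of DMSO control wells; lower ratio means ABCB6 inhibition with less porphyrin fluorescence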
# ABCG2 block = blocks JC-1 efflux by human ABCG2 transporter | Q9UNQ0 | IgMXP3 cells, flow cytometry | inhibition, % at 6.6 µM | actives 0.1% (n = 190,000) | AID 1325;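 active = inhibition above 80%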;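 note: 0% = DMSO and 100% = nicardipine control wells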
#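 Measure – % inhibition of efflux relative to nicardipine and DMSO · Test system – ABCG2 IgMXP3 and barcoded ABCB1 CCRF-Adr cell mix · Control set – nicardipine as high control, DMSO as low control · Compound – one concentration, 6.6 µM final · Signal – flow cytometry of retained JC-1 fluorescence · Timing – 10 min exposure at 25 °C with rotation, no wash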
# FLuc inhib CS = Photinus pyralis luciferase inhibition counter-screen; P08659; ATPLite firefly luciferase biochemical luminescence, 10 min; inhibition, % at 10 µM; actives 1.5% (n = 200,000); AID 1006;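 active = inhibition above about 50% when tested at 10 µM, limit read from the data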
# ABCB6 inh CP1 = human ABCB6 transporter inhibition; 700 tested, under 10 active; shares compounds with ABCB6 inh MLPCN; K562-ABCB6 porphyrin accumulation, flow cytometry, 1 h; stronger effect = lower value; ratio response (% of DMSO), % at 10 µM;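 active = repeat-averaged ratio response below 75% of DMSO, the collection mean minus 3 SD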;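 note: median porphyrin fluorescence at 575 nm with 488 nm excitation from mitochondria; lower ratio means less porphyrin signal so ABCB6 inhibition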
# Numbers without * were called inactive; / = no result shown.
SMILES,ABCB1 block,FLuc act counter,Diaph act CS,ABCB6 inh MLPCN,ABCG2 block,FLuc inhib CS,ABCB6 inh CP1
Nc1nc(NCc2ccccc2)nc(Nc2cccc(F)c2)c1[N+](=O)[O-],0,1.1,1,41*,2,-7,101
COc1ccc(C(=O)NC(C)Cc2c[nH]c3ccccc23)cc1 (centres undefined),/,/,/,95,/,/,/
Cc1ccccc1OCC(=O)OCC(=O)c1ccc(OC(=O)c2ccccc2)cc1,2,1.1,0.8,44*,13,-7,104
O=C(CSc1n[nH]c(=O)n1C1CC1)c1c[nH]c2ccccc12,/,/,/,97,/,/,/
CSCC[C@H](NC(=O)N1CCn2c1nc1ccccc12)C(=O)NCC1CCCO1 (some centres undefined),/,/,/,101,/,/,/
CC1CC1C(=O)N(C)CC(=O)Nc1ccccc1Br (centres undefined),/,/,/,95,/,/,/
O=C(C=Cc1ccc2c(c1)OCO2)c1ccccc1,/,/,/,103,/,/,/
COCCN(C(=O)COC(=O)Cc1coc2cc3c(cc12)CCC3)c1c(N)n(Cc2ccccc2)c(=O)[nH]c1=O,/,/,/,93,/,/,/
Cn1c(=O)c2c(ncn2CC(=O)N(Cc2ccccc2)c2ccccn2)n(C)c1=O,0,1.1,0.9,71*,0,-6,98
O=C1[C@@H](Oc2ccccc2)[C@@H](c2cnc3ccccc3c2)N1c1ccccc1,/,/,/,108,/,/,/
CC(C)c1ccc(OCC(=O)Nc2ccc(OC(F)(F)F)cc2)cc1,0,1,0.8,63*,6,-1,99
NC(c1ccccc1)c1csc(Nc2ccc(C(F)(F)F)cn2)n1 (centres undefined),/,/,/,71*,/,/,101
COC(CNC(=O)c1cnn2c(C)c(Cc3ccccc3)c(C)nc12)OC,1,0.9,1.1,92,3,5,96
COc1ccc(OCc2cccc(C(=O)NN)c2)cc1,0,0.7,0.8,98,3,30,/
COc1ccccc1OCc1ccc(C(=O)N2N=C(C(F)F)CC2(O)C(F)F)o1 (centres undefined),0,1.1,0.9,108,3,-8,99
CCOC(=O)c1c(NC(=O)c2ccc(N3C(=O)[C@@H]4[C@H](C3=O)[C@H]3C=C[C@@H]4C3)cc2)sc2c1CC(C)CC2 (some centres undefined),-2,1,0.8,68*,-5,-4,96
COc1ccc(-c2cnn3c(N)c(S(=O)(=O)C(C)(C)C)cnc23)cc1,0,1,1.1,68*,4,2,97
CC(C)Oc1ccc(C(=O)NCC(=O)N2CCN(S(=O)(=O)/C=C/c3ccccc3)CC2)cc1,/,/,/,97,/,/,/
O=C(CSc1ccc2ccccc2c1Br)Nc1cccc(S(=O)(=O)NC2=NCCCCC2)c1,-1,1,0.8,67*,-1,-3,99
Cc1ccc(S(=O)(=O)N(C)CC(=O)Nc2ccccc2N2CCCC2)cc1,/,/,/,106,/,/,/
Cc1nc2c(C(=O)N3CCOCC3)cnn2c(C)c1Cc1ccc(Cl)cc1,0,1.1,0.9,89,0,-6,99
COc1ccc(/C=N/Nc2nc(-c3cccnc3)nc3ccccc23)cc1OC,/,/,/,96,/,/,/
COCCN=C1NN=C(c2cc(C)n(CC3CCCO3)c2C)CS1 (centres undefined),0,0.8,0.9,102,13,25,/
Cc1ccc2oc(=O)c3cnn(CC(=O)NCCc4ccsc4)c3c2c1,1,1,0.9,54*,2,-4,103
Cc1cccc(C)c1OCCOC(=O)c1cccc(S(=O)(=O)N2CCOCC2)c1,/,/,/,71*,/,/,100
CC(=O)N1C(=O)C2(C(C#N)=C(N)Oc3c2c(C)nn3-c2ccccc2)c2ccccc21 (centres undefined),2,1.1,0.5,44*,10,-8,101
COc1ccc(Cl)cc1NC(=O)CCCC(=O)c1ccccc1,/,/,/,61*,/,/,99
CCOC(=O)C1(C(F)(F)F)N=C(C(F)(F)F)Nc2ccc(F)cc21 (centres undefined),2,1,0.9,59*,5,-5,103
CC(=O)c1cccc(-c2ccnc3c2CC(C(=O)Nc2ccc4c(c2)OCO4)O3)c1 (centres undefined),/,/,/,98,/,/,102
